From ChEMBL document CHEMBL4622889, “Antineurodegenerative Labdane Diterpenoid Glycosides from the Twigs of Pinus koraiensis” (J Nat Prod, 2020)

Legend:
[1] = Cytotoxicity against rat C6 cells assessed as cell viability at 20 uM by MTT assay relative to control; format: cell-based; conditions: read-out: Activity
In short: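 C6 cells exposed to 20 μM of each compound; viability read by MTT and expressed as percent. Means ± SD of three independent experiments.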

[2] = test system: C6; test: Neuroprotective activity in rat C6 cells assessed as NGF secretion at 20 uM incubated for 24 hrs by ELISA relative to control; format: functional
In short: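 Compounds applied to C6 glioma cells at 20 μM for 24 h; NGF released into the conditioned medium quantified by ELISA and given as percent of untreated control (100%). 6-Shogaol served as positive control. Means ± SD of three independent experiments.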

[3] = test system: BV-2; test: Antineuroinflammatory activity against mouse BV2 cells assessed as inhibition of LPS-induced NO production incubated for 24 hrs by Griess assay; format: functional, cell-based; conditions: BV-2, 24 h
In short: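 BV2 microglia activated with LPS; NO production measured across compound concentrations, IC50 taken as the concentration (μM) giving 50% inhibition of NO production. Means ± SD of three independent experiments.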

[4] = Cytotoxicity against mouse BV2 cells assessed as cell viability at 20 uM by MTT assay relative to control; format: cell-based, BV-2; conditions: read-out: Activity
In short: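 BV2 cells treated with 20 μM of each compound; viability determined by MTT and expressed as percent. Means ± SD of three independent experiments.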

| IC50 [3] | SMILES | viability at 20 µM [1] | Activity [2] | viability at 20 µM [4] |
| --- | --- | --- | --- | --- |
| 51.6 µM | C=C1CC[C@@H]2[C@](C)(CCC[C@]2(O)C(=O)O[C@@H]2O[C@H](CO)[C@@H](O)[C@H](O)[C@H]2O)[C@H]1CCC1=CCOC1=O | 76% | 98.6% | 80.7% |
| 24.1 µM | C=C1CC[C@@H]2[C@](C)(CC[C@@H](O)[C@]2(C)C(=O)O[C@@H]2O[C@H](CO)[C@@H](O)[C@H](O)[C@H]2O)[C@H]1CCC1=CCOC1=O | 92.8% | 106.6% | 77.5% |
| 68.8 µM | C=C1CC[C@@H]2[C@](C)(CC[C@H](O)[C@]2(C)C(=O)O[C@@H]2O[C@H](CO)[C@@H](O)[C@H](O)[C@H]2O)[C@H]1CCC1=CCOC1=O | 98.3% | 134.7% | 91.3% |
| 65.8 µM | C=C1CC[C@@H]2[C@](C)(CCC[C@]2(C)C(=O)O[C@@H]2O[C@H](CO)[C@@H](O)[C@H](O)[C@H]2O)[C@H]1CCC1=CCOC1=O | 101% | 142.4% | 92.1% |
| 54.1 µM | C=C1CC[C@@H]2[C@](C)(CCC[C@]2(C)C(=O)O[C@@H]2O[C@H](CO)[C@@H](O)[C@H](O)[C@H]2O)[C@H]1CCC1=CC(=O)OC1 | 105% | 162.7% | 107% |

More lines, now with the values behind:

| SMILES | IC50 [3] | viability at 20 µM [1] | Activity [2] | viability at 20 µM [4] |
| --- | --- | --- | --- | --- |
| C=C1C[C@H](O)[C@@H]2[C@](C)(CCC[C@]2(C)C(=O)O[C@@H]2O[C@H](CO)[C@@H](O)[C@H](O)[C@H]2O)[C@H]1CCC1=CCOC1=O | 35.7 µM | 101% | 128.7% | 99.7% |
| C[C@]12CCC[C@](C)(C(=O)O[C@@H]3O[C@H](CO)[C@@H](O)[C@H](O)[C@H]3O)[C@@H]1CC[C@@](C)(O)[C@@H]2CCC1=CCOC1=O | 402 µM | 111% | 84.5% | 70.4% |
| C=C1CC[C@@H]2[C@](C)(CCC[C@]2(C)C(=O)O[C@@H]2O[C@H](CO)[C@@H](O)[C@H](O)[C@H]2O)[C@H]1CC/C(=C/CO)CO | 152 µM | 86.5% | 105.4% | 133% |
| C=C1CC[C@@H]2[C@](C)(CCC[C@]2(C)C(=O)O[C@@H]2O[C@H](CO)[C@@H](O)[C@H](O)[C@H]2O)[C@H]1CC/C(=C\CO)CO | 65.4 µM | 104% | 162.3% | 135% |
| C[C@]12CCC[C@](C)(C(=O)O[C@@H]3O[C@H](CO)[C@@H](O)[C@H](O)[C@H]3O)[C@@H]1CC=C(CO)[C@@H]2CCC1=CCOC1=O | 93.2 µM | 102% | 119.4% | 87.7% |
| C[C@]12CCC[C@](C)(C(=O)O[C@@H]3O[C@H](CO)[C@@H](O)[C@H](O)[C@H]3O)[C@@H]1CC[C@](C)(O)[C@@H]2CCC1=CCOC1=O | 49.2 µM | 94.2% | 106.1% | 89.6% |
| CNC(=N)NCCC[C@H](N)C(=O)O [TILARGININE] | 28.8 µM | – | – | 99.2% |
